pIC50: −log10 of the molar value.
What was measured:
HEK293 [1] = assay: Selectivity index, ratio of IC50 for HEK cells to IC50 for human K562 cells; format: functional
Procedure, shortened: (§1)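 Selectivity index is IC50 in normal HEK cells divided by IC50 in the cancer cell line.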

K562 = assay: Cytotoxicity against human K562 cells after 72 hrs by MTT assay; format: functional, cell-based; conditions: K562, 72 h
Procedure, shortened: (§2)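 Cells were seeded at 1×10⁴ per well and preincubated 18 h at 37 °C, 5% CO₂. They were then exposed to 1–256 μM for 72 h with DMSO ≤0.25%. MTT was added for 2 h and formazan was solubilized in extraction buffer before reading OD at 570 nm. IC50 is mean ± SD of three independent experiments. HEK is the normal-cell line; cancer lines were grown in DMEM with 10% serum.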

MCF7 = assay: Cytotoxicity against human MCF7 cells after 72 hrs by MTT assay; format: functional, cell-based; conditions: MCF7, 72 h; procedure, shortened: as §2
HeLa [2] = assay: Cytotoxicity against human HeLa cells after 72 hrs by MTT assay; format: functional, cell-based; procedure, shortened: as §2
HeLa [3] = assay: Selectivity index, ratio of IC50 for HEK cells to IC50 for human HeLa cells; format: functional; procedure, shortened: as §1
[4] = Cytotoxicity against HEK cells after 72 hrs by MTT assay; format: cell-based; conditions: Homo sapiens, HEK293, 72 h; procedure, shortened: as §2
HEK293 [5] = assay: Selectivity index, ratio of IC50 for HEK cells to IC50 for human MCF7 cells; format: functional; procedure, shortened: as §1
HeLa [6] = assay: Cell cycle arrest in human HeLa cells assessed as accumulation at S phase at 8 uM after 48 hrs by propidium iodide staining-based flow cytometric analysis (reference value: 10%); format: functional
HeLa [7] = assay: Cell cycle arrest in human HeLa cells assessed as accumulation at S phase at 4 uM after 48 hrs by propidium iodide staining-based flow cytometric analysis (reference value: 7%); format: functional
HeLa [8] = assay: Cell cycle arrest in human HeLa cells assessed as accumulation at G0 phase at 8 uM after 48 hrs by propidium iodide staining-based flow cytometric analysis (reference value: 3%); format: functional
HeLa [9] = assay: Cell cycle arrest in human HeLa cells assessed as accumulation at G0/G1 phase at 4 uM after 48 hrs by propidium iodide staining-based flow cytometric analysis (reference value: 62%); format: functional
HeLa [10] = assay: Cell cycle arrest in human HeLa cells assessed as accumulation at G2/M phase at 4 uM after 48 hrs by propidium iodide staining-based flow cytometric analysis (reference value: 19%)
HeLa [11] = assay: Cell cycle arrest in human HeLa cells assessed as accumulation at G1 phase at 8 uM after 48 hrs by propidium iodide staining-based flow cytometric analysis (reference value: 68%); format: functional
HeLa [12] = assay: Cell cycle arrest in human HeLa cells assessed as accumulation at G2/M phase at 4 uM after 48 hrs by propidium iodide staining-based flow cytometric analysis (reference value: 31%); format: functional

| SMILES | Ratio IC50 (HEK293 [1]) | pIC50 (K562) | pIC50 (MCF7) | pIC50 (HeLa [2]) | Ratio IC50 (HeLa [3]) | pIC50 [4] | Ratio IC50 (HEK293 [5]) | Activity (HeLa [6]) [%] | Activity (HeLa [7]) [%] | Activity (HeLa [8]) [%] | Activity (HeLa [9]) [%] | Activity (HeLa [10]) [%] | Activity (HeLa [11]) [%] | Activity (HeLa [12]) [%] |
| --- | --- | --- | --- | --- | --- | --- | --- | --- | --- | --- | --- | --- | --- | --- |
| COc1cccc(-c2cn(Cc3ccccc3-n3c(C)nc4cc(OC)c(OC)cc4c3=O)nn2)c1 | 2.27 | 4.65 | 4.82 | 4.93 | 4.29 | 4.29 | 3.37 |  |  |  |  |  |  |  |
| COc1cc2nc(C)n(-c3ccccc3Cn3cc(-c4cccnc4)nn3)c(=O)c2cc1OC | 2.7 | 4.70 | 4.99 | 4.88 | 4.07 | 4.27 | 5.3 |  |  |  |  |  |  |  |
| COc1cc2nc(C)n(-c3ccccc3Cn3cc(-c4ccccn4)nn3)c(=O)c2cc1OC | 12.11 | 4.68 | 4.73 | 4.98 | 23.84 | 3.60 | 13.54 | 7 | 7 | 5 | 72 | 19 | 69 | 22 |
| COc1cc2nc(C)n(-c3ccccc3Cn3cc(-c4ccccc4)nn3)c(=O)c2cc1OC | 2.5 | 4.59 | 5.04 | 4.86 | 4.66 | 4.19 | 6.96 |  |  |  |  |  |  |  |
| COc1cc2nc(C)n(-c3ccccc3Cn3cc(CO)nn3)c(=O)c2cc1OC | 3.92 | 4.55 | 4.80 | 4.93 | 9.25 | 3.96 | 6.94 |  |  |  |  |  |  |  |
| COc1cc2nc(C)n(-c3ccccc3Cn3cc(-c4ccc(C)cc4)nn3)c(=O)c2cc1OC | 7.28 | 4.55 | 4.84 | 5.00 | 20.56 | 3.69 | 14.16 | 7 | 6 | 5 | 72 | 17 | 71 | 22 |

Reference: ChEMBL document CHEMBL3414548, “Luotonin-A based quinazolinones cause apoptosis and senescence via HDAC inhibition and activation of tumor suppressor proteins in HeLa cells” (Eur J Med Chem, 2015)
